Bioassay records (PubChem)
Sampled rows, rich in hits. Any-hit rate of the full collection: about 1.5%.
RAD52 inh: RAD52 DNA annealing inhibitors, primary screen, biochemical, FRET, single point, set 2; AID 651710, 2012; 0.46% of 360,000 active; recombinant RAD52 DNA annealing, FRET fluorescence; DNA repair protein RAD52 homolog (Homo sapiens), P43351; inhibition, % at 18.7 µM;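 active means every replicate showing at least 50% inhibition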
S100A4 inh HTS: inhibitors of S100A4-myosin IIA peptide binding, primary screen, biochemical, fluorescence polarization, TAMRA-MyoIIA peptide; Protein S100-A4 (Homo sapiens), P26447; inhibition, % at 10.7 µM; 0.14% of 360,000 active; AID 652163, 2013;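 active means mean inhibition of at least 70% across replicates, with every replicate also reaching that level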
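incubation = readout 5 min after mixing, signal stable up to 60 min | system = S100A4 monomer protein | buffer or medium = HEPES pH 7.2 with CaCl2, KCl, NaCl, DTT, Triton | benchmarks = neutral control DMSO, positive control TFP | also added = fluorescent myosin IIA peptide, 5 nM | compound dosing = one concentration per compound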
ERAP1 inh: human ERAP1 aminopeptidase inhibitors, primary screen, biochemical, single point, plate reader; Endoplasmic reticulum aminopeptidase 1 (Homo sapiens), Q9NZ08; recombinant ERAP1, Leu-AMC fluorescence, 60 min; inhibition, % at 10.7 µM; 0.15% of 340,000 active; AID 652197, 2013;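 active means mean replicate inhibition of at least 30%, or all replicates individually reaching that 30% level; inactive means mean below 30% and not every replicate reaching it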;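 further: 0% = neutral control wells and 100% = L-leucinethiol positive control wells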
INS-1E GSIS act: GLuc luminescence reporter in INS-1E cells, primary screen for activators of glucose-dependent secretion of insulin; INS-1E GLuc reporter insulin secretion, 2-3 h; 0.61% of 370,000 active; activation, % at 16.6 µM;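 active means lowest replicate activation of at least 40%, so every replicate reaches that level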;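 further: 0% = median of neutral control wells and 100% = median of IBMX positive control wells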
MLL AF4-AF9 inh: inhibitors of AF4 peptide binding to AF9, primary screen, biochemical, AlphaScreen, biotin-AF4 peptide, FLAG-AF9, single point | Protein AF-9 (Homo sapiens), P42568 | inhibition, % at 10 µM | 0.47% of 350,000 active;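 active means every replicate reaching a set inhibition limit, whatever the replicate mean, cut at about 25% in these data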;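 further: 0% = plate neutral control median and 100% = total signal loss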
Target sequence (P42568 whole entry, looked up): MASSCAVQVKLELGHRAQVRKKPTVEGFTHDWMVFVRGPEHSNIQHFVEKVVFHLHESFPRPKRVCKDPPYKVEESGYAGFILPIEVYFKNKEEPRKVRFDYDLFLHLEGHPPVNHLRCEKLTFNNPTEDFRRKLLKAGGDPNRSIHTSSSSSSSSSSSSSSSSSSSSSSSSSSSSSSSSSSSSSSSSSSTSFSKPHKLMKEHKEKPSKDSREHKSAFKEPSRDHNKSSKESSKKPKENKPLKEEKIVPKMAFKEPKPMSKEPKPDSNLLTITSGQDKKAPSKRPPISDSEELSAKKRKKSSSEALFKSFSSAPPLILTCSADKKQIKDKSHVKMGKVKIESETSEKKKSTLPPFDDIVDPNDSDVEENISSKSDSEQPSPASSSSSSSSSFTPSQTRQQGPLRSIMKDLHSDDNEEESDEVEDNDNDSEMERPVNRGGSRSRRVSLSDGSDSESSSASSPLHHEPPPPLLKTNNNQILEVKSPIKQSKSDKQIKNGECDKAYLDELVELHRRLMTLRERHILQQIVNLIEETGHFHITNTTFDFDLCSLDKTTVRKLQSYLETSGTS
Active calls of the source: *.

For CC(C)CC#Cc1ccc2c(c1)O[C@@H](CN(C)Cc1ccccn1)[C@H](C)CN([C@@H](C)CO)S2(=O)=O the results were RAD52 inh 9, S100A4 inh HTS -6, ERAP1 inh -2, INS-1E GSIS act -18 and MLL AF4-AF9 inh 5.
For CC(=O)N1C[C@H]2CON(C)[C@H]2C[C@H]1c1cccc(N2CCOCC2)c1 the results were RAD52 inh -8, S100A4 inh HTS 0, ERAP1 inh 108*, INS-1E GSIS act -10 and MLL AF4-AF9 inh 0.
`O=c1[nH]c2cc(Cl)ccc2n(CCNc2ncc(C(F)(F)F)cc2Cl)c1=O` gave INS-1E GSIS act 72*.
`On1ccccc1=S` gave RAD52 inh -5, S100A4 inh HTS 0, ERAP1 inh 23, INS-1E GSIS act 87* and MLL AF4-AF9 inh 6.
Screening COc1ccc(CNC(=O)C2Cc3c(-c4cccc(F)c4)ccnc3O2)cc1OC (stereo not given) returned RAD52 inh -4, S100A4 inh HTS -10, ERAP1 inh 1, INS-1E GSIS act 57* and MLL AF4-AF9 inh 1.
For NC(=O)[C@H]1[C@@H]2C(=O)O[C@@H](c3ccccc3)[C@@H](c3ccccc3)N2[C@@H](c2ccc(OCCO)cc2)[C@]12C(=O)Nc1ccc(C#CC3(O)CCCCCC3)cc12 the results were RAD52 inh -18, S100A4 inh HTS 11, ERAP1 inh 2 and MLL AF4-AF9 inh 0.
C[C@@H]1CCCCO[C@@H](CN(C)Cc2ccc3c(c2)OCO3)[C@@H](C)CN([C@@H](C)CO)C(=O)c2cc(NC(=O)Nc3ccc(C(F)(F)F)cc3)ccc2O1 was read as RAD52 inh 46, S100A4 inh HTS -5, ERAP1 inh 0, INS-1E GSIS act -23 and MLL AF4-AF9 inh 3.
`Cc1cccc(NC(=S)Nc2ccccn2)c1C` gave INS-1E GSIS act 41*.
For CCS(=O)(=O)c1nc(S(=O)(=O)c2ccc(C)cc2)c(NCCCN2CCCC2=O)s1 the results were RAD52 inh -6, S100A4 inh HTS 84*, ERAP1 inh -2, INS-1E GSIS act 7 and MLL AF4-AF9 inh 0.
O=C(/C=C\c1cn(-c2ccccc2)nc1-c1ccccc1)Nc1nccs1 was read as INS-1E GSIS act 47*.
O=C(c1ccc2c(c1)OCO2)N1CCN(S(=O)(=O)c2ccccc2)CC1 was read as RAD52 inh 4, S100A4 inh HTS 0, ERAP1 inh 3, INS-1E GSIS act 46* and MLL AF4-AF9 inh 1.
For C[C@H]1CCCCO[C@H](CN(C)S(=O)(=O)c2ccc(Cl)cc2)[C@@H](C)CN([C@@H](C)CO)C(=O)c2cc(NC(=O)c3ccccc3)ccc2O1 the results were RAD52 inh -22, S100A4 inh HTS 21, ERAP1 inh 2, INS-1E GSIS act -9 and MLL AF4-AF9 inh 0.
O=c1cc(-c2ccccc2)nc(SCc2ccccc2)[nH]1 was read as INS-1E GSIS act 79*.
Screening COc1ccc2c3c([nH]c2c1)[C@@H](CO)N(C(=O)CN1CCOCC1)CC31CN(C(=O)NC(C)C)C1 returned INS-1E GSIS act 27 and MLL AF4-AF9 inh -2.
For Cc1cnc(C(=O)OC(C)C(=O)Nc2ccc(Oc3ccccc3)cc2)cn1 (stereo not given) the results were RAD52 inh -8, S100A4 inh HTS 15, ERAP1 inh 0, INS-1E GSIS act -50 and MLL AF4-AF9 inh -5.
Screening CC(=O)Nc1ccc2c(c1)C(=O)N(C)C[C@@H](C)[C@H](CN(C)S(C)(=O)=O)O2 returned INS-1E GSIS act 1.
`CN(c1ccc(C(=O)N2CCN(Cc3ccccc3)CC2)cc1)S(=O)(=O)c1ccccc1` gave RAD52 inh 0, S100A4 inh HTS 4, ERAP1 inh -2, INS-1E GSIS act 56* and MLL AF4-AF9 inh 1.
`COc1ccc(S(=O)(=O)Nc2ccc3c(c2)CC(=O)N([C@H](C)CO)C[C@H](C)[C@@H](CN(C)CC2CC2)O3)cc1` gave RAD52 inh 16, S100A4 inh HTS 118*, ERAP1 inh -4, INS-1E GSIS act 2 and MLL AF4-AF9 inh 3.
Cc1ccc(S(=O)(=O)Nc2ccc3c(c2)C(=O)N([C@@H](C)CO)C[C@H](C)[C@H](CN(C)C)OCCCC[C@@H](C)O3)cc1 was read as INS-1E GSIS act 4.
For Nc1ccc(Oc2ccc(N)c([N+](=O)[O-])c2)cc1[N+](=O)[O-] the results were RAD52 inh -5, S100A4 inh HTS -2, ERAP1 inh -1 and MLL AF4-AF9 inh 18.
For O=C(c1ccccn1)N1[C@@H](CO)[C@@H](c2ccccc2)C12CN(Cc1ccccc1F)C2 the results were INS-1E GSIS act 15.
`Oc1c(Cl)cc(CN2CCOCC2)c2cccnc12` gave RAD52 inh -15, S100A4 inh HTS -1, ERAP1 inh 0, INS-1E GSIS act -33 and MLL AF4-AF9 inh 35*.
Screening c1ccc2c3c([nH]c2c1)CCNC3 returned RAD52 inh -1, S100A4 inh HTS 3, ERAP1 inh 3, INS-1E GSIS act 15 and MLL AF4-AF9 inh 25*.
For CCCCN1C(=N)N([C@@H](CCC)CN2CCC[C@H]2CN2C(N)=NC[C@@H]2Cc2ccccc2)C[C@H]1Cc1ccccc1 the results were RAD52 inh 45, S100A4 inh HTS 1, ERAP1 inh 10 and MLL AF4-AF9 inh 17.
Screening CCN1CCN(C(=O)C(=O)c2cn(CC(=O)N(CC)CC)c3ccccc23)CC1 returned RAD52 inh -1, S100A4 inh HTS 0, ERAP1 inh -4, INS-1E GSIS act -2 and MLL AF4-AF9 inh 0.
COc1ccc(C[C@H]2CN3C(=NC[C@@H]3C(C)C)N2CCNC(=O)CCC2CCCCC2)cc1 was read as INS-1E GSIS act -14.
Screening CCC(=O)N1CCC2(CC1)CN(Cc1ccc3c(c1)OCO3)[C@@H](CO)c1c2c2ccc(OC)cc2n1C returned INS-1E GSIS act -5 and MLL AF4-AF9 inh 2.
Screening COc1ccc(OC)c(NC(=O)Nc2nc(C(N)c3ccccc3Cl)cs2)c1 (stereo not given) returned RAD52 inh -97, S100A4 inh HTS -3, ERAP1 inh -2, INS-1E GSIS act -11 and MLL AF4-AF9 inh 26*.
